# Results pooled from the literature.
# pEC50, pIC50, pKd, pKi: −log10 of the molar value.
# HTR2B: 5-hydroxytryptamine receptor 2B (HTR2B, Homo sapiens, UniProt P41595)
# blaNDM-1: Metallo-beta-lactamase type 2 (blaNDM-1, Klebsiella pneumoniae, UniProt C7C422)
# HTR2C: 5-hydroxytryptamine receptor 2C (HTR2C, Homo sapiens, UniProt P28335)
# Tmem97: Sigma intracellular receptor 2 (Tmem97, Rattus norvegicus, UniProt Q5U3Y7)
Compound,target,test,setting,measurement,result
COc1cc(CC(C)N)c(OC)cc1I (stereo not drawn),HTR2B,"ligand displacement, radioligand",,pKi,8.92
COc1ccc2cccc(C(CO)CNC(=O)CF)c2c1 (stereo not drawn),"Melatonin receptor type 1A (MTNR1A, Homo sapiens, UniProt P48039)","GTPγS binding, agonist, radiometric",cell membranes,pEC50,7.10
O=C(O)[C@H]1CS[C@@H]2CS[C@@H](CS)N12,blaNDM-1,"enzyme activity, inhibitor, absorbance",pH 7.5,pKi,4.72
CC(C)C(Nc1nc(Cl)nc2c1ncn2[C@H]1[C@H](O)[C@H](O)[C@]2(CO)C[C@H]12)C(C)C,HTR2C,"ligand displacement, radioligand",,pKi,5.94
COc1cc2c3c(c1OC)-c1ccccc1C[C@H]3N(C)CC2,HTR2C,"ligand displacement, radioligand",cell membranes,pKi,7.65
CCC1CCN(C(=O)[C@H](CCCNC(=N)N)NS(=O)(=O)c2cccc3c(N(C)C)cccc23)CC1,"Prothrombin (F2, Bos taurus, UniProt P00735)","binding, ITC",,pKd,7.66
Ic1ccccc1CN[C@@H]1C2CCN(CC2)[C@@H]1C(c1ccccc1)c1ccccc1 (racemic),"Substance-P receptor (TACR1, Homo sapiens, UniProt P25103)","ligand displacement, radioligand",,pIC50,8.14
C[C@H](N)Cn1ncc2ccc3c(c21)CCCO3,"5-hydroxytryptamine receptor 2A (Rattus norvegicus, UniProt P14842)","calcium signal, agonist, fluorescence",,pEC50,7.65
CCCN1CCc2cc(OC)cc3c2[C@H]1Cc1ccc(O)c(O)c1-3,"D(3) dopamine receptor (Drd3, Rattus norvegicus, UniProt P19020)","binding, radioligand",cell membranes,pKd,8.69
CCN(CC)CCNC(=O)c1ccc(F)cc1,Tmem97,"ligand displacement, radioligand",cell membranes,pKi,3.92
CN(C)CCc1c[nH]c2ccc(Cn3cncn3)cc12,HTR2B,"calcium signal, agonist, fluorescence",,pEC50,4.85
CSc1nc(N[C@H](C(C)C)C2CC2)c2ncn([C@H]3[C@H](O)[C@H](O)[C@]4(CO)C[C@H]34)c2n1,HTR2C,"ligand displacement, radioligand",,pKi,6.36
CC1(C)S[C@H]2CS[C@H](CS)N2[C@@H]1C(=O)O,blaNDM-1,"enzyme activity, inhibitor, absorbance",pH 7.5,pKi,4.74
COc1cc2c3c(c1OC)-c1ccccc1CC3NCC2 (stereo not drawn),HTR2C,"ligand displacement, radioligand",cell membranes,pKi,6.35
CSC[C@@]12C[C@@H]1[C@@H](n1cnc3c(N[C@H](C(C)C)C4CC4)nc(Cl)nc31)[C@H](O)[C@@H]2O,HTR2C,"ligand displacement, radioligand",,pKi,5.59
COc1cc(CC(C)N)c(OC)cc1I (racemic),HTR2C,"ligand displacement, radioligand",,pKi,9.38
CC(C)[C@@H](Nc1nc(I)nc2c1ncn2[C@H]1[C@H](O)[C@H](O)[C@]2(CO)C[C@H]12)C1CC1,HTR2C,"ligand displacement, radioligand",,pKi,6.46
CCCCN1CCc2cc(OC)c(OC)cc2C1,Tmem97,"ligand displacement, radioligand",cell membranes,pKi,7.82
